ChEMBL document CHEMBL4325893, “Synthesis and antibacterial profiles of targeted triclosan derivatives” (2019)
≈ marks a conversion by molar mass, not a printed value.

How the values were obtained:
[1] = test system: Escherichia coli; experiment: Antibacterial activity against Escherichia coli OCC 122 after 18 hrs; assay type: functional; settings: OCC 122, 18 h
Summary of the method: (§1)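 Broth microdilution in Nutrient Broth No. 2; stocks in ethanol diluted to 0.01–128 µg/ml (triclosan) or 0.25–256 µg/ml (glycosides). Overnight 37 °C NB2 cultures diluted 1 in 10^4 in saline and added to the dilutions. Incubation at 37 °C with agitation, OD read every 15 min; MIC is the lowest concentration preventing any OD rise after 18 h.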

[2] = test system: Escherichia coli; experiment: Antibacterial activity against Escherichia coli ATCC 10536 after 18 hrs; assay type: functional; settings: ATCC 10536, 18 h; summary of the method: as §1
[3] = test system: Hafnia alvei; experiment: Antibacterial activity against Hafnia alvei 13337 after 18 hrs; assay type: functional; settings: Hafnia alvei, 13337, 18 h; summary of the method: as §1
[4] = test system: Pseudomonas aeruginosa; experiment: Antibacterial activity against Pseudomonas aeruginosa ATCC 27853 after 18 hrs; assay type: functional; settings: ATCC 27853, 18 h; summary of the method: as §1
[5] = test system: Enterococcus faecalis; experiment: Antibacterial activity against Enterococcus faecalis ATCC 29212 after 18 hrs; assay type: functional; settings: ATCC 29212, 18 h; summary of the method: as §1
[6] = test system: Staphylococcus aureus; experiment: Antibacterial activity against Staphylococcus aureus ATCC 9144 after 18 hrs; assay type: functional; settings: ATCC 9144, 18 h; summary of the method: as §1
[7] = Antibacterial activity against Salmonella enterica subspecies enterica serotype Infantis OCC 2133 after 18 hrs; assay type: functional, Salmonella enterica subsp. enterica serovar Infantis; settings: OCC 2133, 18 h; summary of the method: as §1
[8] = test system: Streptococcus pneumoniae; experiment: Antibacterial activity against Streptococcus pneumoniae 6305 after 18 hrs; assay type: functional; settings: Streptococcus pneumoniae, 6305, 18 h
Summary of the method: (§2)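 Broth microdilution in Nutrient Broth No. 2. Ethanol stocks were diluted in broth to 0.01–128 µg/ml for triclosan and 0.25–256 µg/ml for glycosides. Overnight 37°C NB2 cultures were diluted 1 in 10^4 in saline and added to the wells. Plates were incubated at 37°C with OD read every 15 min after agitation. MIC was the lowest concentration giving no OD increase at 18 h.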

[9] = test system: Cronobacter sakazakii; experiment: Antibacterial activity against Cronobacter sakazakii 29544 after 18 hrs; assay type: functional; settings: Cronobacter sakazakii, 29544, 18 h; summary of the method: as §1
[10] = Antibacterial activity against Salmonella enterica subspecies enterica serotype Nottingham NCTC 7832 after 18 hrs; assay type: functional, Salmonella enterica subsp. enterica serovar Nottingham; settings: NCTC 7832, 18 h; summary of the method: as §1
[11] = Antibacterial activity against Enterobacter cloacae ATCC 13047 after 18 hrs; assay type: functional, Enterobacter cloacae subsp. cloacae; settings: ATCC 13047, 18 h; summary of the method: as §1
[12] = test system: Serratia marcescens; experiment: Antibacterial activity against Serratia marcescens OCC 217 after 18 hrs; assay type: functional; settings: OCC 217, 18 h; summary of the method: as §1
[13] = Antibacterial activity against Salmonella enterica subspecies enterica serotype Dublin OCC 627 after 18 hrs; assay type: functional, Salmonella enterica subsp. enterica serovar Dublin; settings: OCC 627, 18 h; summary of the method: as §1
[14] = test system: Citrobacter freundii; experiment: Antibacterial activity against Citrobacter freundii 8090 after 18 hrs; assay type: functional; settings: Citrobacter freundii, 8090, 18 h; summary of the method: as §1
[15] = test system: Escherichia hermannii; experiment: Antibacterial activity against Escherichia hermannii 33650 after 18 hrs; assay type: functional; settings: Atlantibacter hermannii, 33650, 18 h; summary of the method: as §1
[16] = test system: Staphylococcus epidermidis; experiment: Antibacterial activity against Staphylococcus epidermidis 155 after 18 hrs; assay type: functional; settings: Staphylococcus epidermidis, 155, 18 h; summary of the method: as §1
[17] = test system: Bacillus subtilis; experiment: Antibacterial activity against Bacillus subtilis NCTC 10073 after 18 hrs; assay type: functional; settings: NCTC 10073, 18 h; summary of the method: as §1
[18] = test system: Staphylococcus aureus; experiment: Antibacterial activity against Staphylococcus aureus OCC 106 after 18 hrs; assay type: functional; settings: OCC 106, 18 h; summary of the method: as §1
[19] = test system: Streptococcus agalactiae; experiment: Antibacterial activity against Streptococcus agalactiae OCC 182 after 18 hrs; assay type: functional; settings: OCC 182, 18 h; summary of the method: as §2
[20] = test system: Staphylococcus saprophyticus; experiment: Antibacterial activity against Staphylococcus saprophyticus ATCC 15305 after 18 hrs; assay type: functional; settings: ATCC 15305, 18 h; summary of the method: as §2
[21] = test system: Klebsiella pneumoniae; experiment: Antibacterial activity against Klebsiella pneumoniae ATCC 10031 after 18 hrs; assay type: functional; settings: ATCC 10031, 18 h; summary of the method: as §1
[22] = test system: Staphylococcus epidermidis; experiment: Antibacterial activity against Staphylococcus epidermidis ATCC 14990 after 18 hrs; assay type: functional; settings: ATCC 14990, 18 h; summary of the method: as §1
[23] = test system: Escherichia coli; experiment: Antibacterial activity against Escherichia coli NCTC 13216 after 18 hrs; assay type: functional; settings: NCTC 13216, 18 h; summary of the method: as §1
[24] = test system: Bacillus cereus; experiment: Antibacterial activity against Bacillus cereus ATCC 14579 after 18 hrs; assay type: functional; settings: ATCC 14579, 18 h; summary of the method: as §1
[25] = test system: Staphylococcus aureus; experiment: Antibacterial activity against Staphylococcus aureus ATCC 29213 after 18 hrs; assay type: functional; settings: ATCC 29213, 18 h; summary of the method: as §1
[26] = test system: Klebsiella aerogenes; experiment: Antibacterial activity against Klebsiella aerogenes NCTC 8167 after 18 hrs; assay type: functional; settings: NCTC 8167, 18 h; summary of the method: as §1
[27] = test system: Streptococcus pyogenes; experiment: Antibacterial activity against Streptococcus pyogenes ATCC 19615 after 18 hrs; assay type: functional; settings: ATCC 19615, 18 h; summary of the method: as §2
[28] = test system: Staphylococcus aureus; experiment: Antibacterial activity against Staphylococcus aureus ATCC 25923 after 18 hrs; assay type: functional; settings: ATCC 25923, 18 h; summary of the method: as §1

- MIC [1]: 4 to 64 µg/mL (≈ 8.86 to 142 µM)
- MIC [2]: 4 to 64 µg/mL (≈ 8.86 to 142 µM)
- MIC [3]: 4 µg/mL (≈ 8.86 µM)
- MIC [4]: > 256 µg/mL
- MIC [5]: 256 µg/mL (≈ 567 µM)
- MIC [6]: 2 to 8 µg/mL (≈ 4.43 to 17.7 µM)
- MIC [7]: 16 to 64 µg/mL (≈ 35.4 to 142 µM)
- MIC [8]: 64 µg/mL (≈ 142 µM)
- MIC [9]: 128 µg/mL (≈ 283 µM)
- MIC [10]: 16 to 64 µg/mL (≈ 35.4 to 142 µM)
- MIC [11]: 8 µg/mL (≈ 17.7 µM)
- MIC [12]: > 256 µg/mL
- MIC [13]: 16 to 64 µg/mL (≈ 35.4 to 142 µM)
- MIC [14]: 64 µg/mL (≈ 142 µM)
- MIC [15]: 16 µg/mL (≈ 35.4 µM)
- MIC [16]: 4 to 8 µg/mL (≈ 8.86 to 17.7 µM)
- MIC [17]: 128 µg/mL (≈ 283 µM)
- MIC [18]: 2 to 8 µg/mL (≈ 4.43 to 17.7 µM)
- MIC [19]: 128 µg/mL (≈ 283 µM)
- MIC [20]: 32 µg/mL (≈ 70.8 µM)
- MIC [21]: 4 µg/mL (≈ 8.86 µM)
- MIC [22]: 4 to 8 µg/mL (≈ 8.86 to 17.7 µM)
- MIC [23]: 4 to 64 µg/mL (≈ 8.86 to 142 µM)
- MIC [24]: 256 µg/mL (≈ 567 µM)
- MIC [25]: 2 to 8 µg/mL (≈ 4.43 to 17.7 µM)
- MIC [26]: 32 µg/mL (≈ 70.8 µM)
- MIC [27]: 32 µg/mL (≈ 70.8 µM)
- MIC [28]: 2 to 8 µg/mL (≈ 4.43 to 17.7 µM)
Structure (SMILES): OC[C@H]1O[C@H](Oc2cc(Cl)ccc2Oc2ccc(Cl)cc2Cl)[C@@H](O)[C@@H](O)[C@@H]1O
